Laboratory results taken from ChEMBL document CHEMBL1129574, “Synthesis, structure-activity relationships, and pharmacokinetic properties of dihydroorotate dehydrogenase inhibitors: 2-cyano-3-cyclopropyl-3-hydroxy-N-[3'-methyl-4'-(trifluoromethyl)phenyl ] propenamide and related compounds” (J Med Chem, 1996).
pIC50: −log10 of the molar value.

Columns and labels:
Rattus norvegicus [1] = test: Compound was tested in vivo for its ability to inhibit DTH(delayed type hypersensitivity ) in rat at a concentration of 10 mg/kg; format: functional
In short: (§1)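 Male CFHB rats (160-180 g, n=7-12) sensitized day 0 by tail-base s.c. FCA (0.4 mg M. tuberculosis in liquid paraffin); controls got incomplete adjuvant. Day 7 challenge: soluble M. tuberculosis extract 0.4 mg into right hind footpad, saline in left. Oral dosing once daily days 4-6 and twice day 7 (1 h before, 6 h after). Edema read at 24 h; Student's t-test.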

[2] = t1/2 in mouse plasma after oral dose (30/mg/Kg); format: ADME, organism-based
In short: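 Male CD-1 mice (25–32 g, n=5/time point) gavaged orally 30 mg/kg (10 mL/kg). Blood by exsanguination under ether at 0, 1, 3, 6, 24, 48, 72 h, pooled per time point, heparinized; plasma stored −20 °C. Drug quantified by reversed-phase HPLC (ODS, pH 7 phosphate/acetonitrile 65:35, UV 300 nm) with internal standard and spiked-plasma calibration.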

[3] = biological target: Dihydroorotate dehydrogenase (quinone), mitochondrial (Rattus norvegicus, UniProt Q63707); test: Inhibitory concentration tested against enzyme dihydroorotate dehydrogenase in rat
[4] = biological target: Dihydroorotate dehydrogenase (quinone), mitochondrial (Mus musculus, UniProt O35435); test: Inhibitory concentration tested on enzyme dihydroorotate dehydrogenase in mouse
[5] = t1/2 in rat plasma after oral dose (10 mg/kg); format: ADME, organism-based
In short: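 Male Wistar CFHB rats (190–220 g, n=3/time point) given 10 mg/kg orally by gavage (10 mL/kg). Cardiac-puncture blood under ether at 0, 1, 3, 6, 24, 48, 72 h, individual heparinized samples; plasma kept at −20 °C. Levels by HPLC (ODS column, 0.1 M pH 7 phosphate 65%/acetonitrile 35%, UV 300 nm), internal standard, peak-area calibration from spiked blank plasma.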

Mus musculus [6] = test: Compound was tested in vivo for its ability to inhibit DTH(delayed type hypersensitivity ) in mouse at a concentration of 30 mg/kg; format: functional
In short: (§2)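 Male CD-1 mice (25–30 g, n = 8-16) sensitized day 0 by s.c. 1 mg methylated BSA in saline/Freund's complete adjuvant; negative controls saline/FCA. Day 7 challenge: MBSA 0.1 mg into right hind footpad, saline in left. Oral dosing once daily days 4–6 plus twice on day 7 (1 h before, 6 h after challenge). Paw edema read 24 h post-challenge; Student's t-test.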

Rattus norvegicus [7] = test: Compound was tested in vivo for its ability to inhibit DTH(delayed type hypersensitivity ) in rat at a concentration of 50 mg/kg; format: functional; in short: as §1
Rattus norvegicus [8] = test: Compound was tested in vivo for its ability to inhibit DTH(delayed type hypersensitivity ) in rat at a concentration of 1 mg/kg; format: functional; in short: as §1
Rattus norvegicus [9] = test: In vivo for its ability to inhibit delayed type hypersensitivity in rat following 10 mg/kg administration.
Mus musculus [10] = test: Compound was tested in vivo for its ability to inhibit DTH(delayed type hypersensitivity ) in mouse at a concentration of 10 mg/kg; format: functional; in short: as §2
Mus musculus [11] = test: In vivo for its ability to inhibit delayed type hypersensitivity in mouse following 30 mg/kg administration.; format: functional; in short: as §2
Rattus norvegicus [12] = test: Compound was tested in vivo for its ability to inhibit DTH(delayed type hypersensitivity )in rat at a concentration of 1 mg/kg; format: functional; in short: as §1
Mus musculus [13] = test: Compound was tested in vivo for its ability to inhibit DTH(delayed type hypersensitivity ) in mouse at a concentration of 100 mg/kg; format: functional; in short: as §2
Mus musculus [14] = test: Compound was tested in vivo for its ability to inhibit DTH(delayed type hypersensitivity )in mouse at a concentration of 30 mg/kg.; format: functional; in short: as §2
Rattus norvegicus [15] = test: Compound was tested in vivo for its ability to inhibit DTH(delayed type hypersensitivity )in rat at a concentration of 3 mg/kg; format: functional; in short: as §1
Rattus norvegicus [16] = test: Compound was tested in vivo for its ability to inhibit DTH(delayed type hypersensitivity )in rat at a concentration of 50 mg/kg; format: functional; in short: as §1
Mus musculus [17] = test: In vivo ability to inhibit delayed type hypersensitivity in mouse at a concentration of 100 mg/kg; format: functional; in short: as §2
Rattus norvegicus [18] = test: Compound was tested in vivo for its ability to inhibit DTH(delayed type hypersensitivity ) in rat at a concentration of 3 mg/kg; format: functional; in short: as §1
Rattus norvegicus [19] = test: Compound was tested in vivo for its ability to inhibit DTH(delayed type hypersensitivity )in rat at a concentration of 50 mg/kg

Dihydroorotate dehydrogenase (quinone), mitochondrial (Rattus norvegicus, UniProt Q63707), sequence (Q63707 whole entry): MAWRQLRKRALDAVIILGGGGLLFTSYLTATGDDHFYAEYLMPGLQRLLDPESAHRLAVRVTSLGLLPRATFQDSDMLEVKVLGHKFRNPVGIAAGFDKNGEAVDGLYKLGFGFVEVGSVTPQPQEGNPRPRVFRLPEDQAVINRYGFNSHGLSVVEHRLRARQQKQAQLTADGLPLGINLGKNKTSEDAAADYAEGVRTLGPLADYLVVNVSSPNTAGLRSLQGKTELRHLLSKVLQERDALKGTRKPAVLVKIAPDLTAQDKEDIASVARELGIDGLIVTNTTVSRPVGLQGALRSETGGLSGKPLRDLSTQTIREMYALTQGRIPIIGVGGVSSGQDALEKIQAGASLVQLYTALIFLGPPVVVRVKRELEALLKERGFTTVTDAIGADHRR
Dihydroorotate dehydrogenase (quinone), mitochondrial (Mus musculus, UniProt O35435), sequence (O35435 whole entry): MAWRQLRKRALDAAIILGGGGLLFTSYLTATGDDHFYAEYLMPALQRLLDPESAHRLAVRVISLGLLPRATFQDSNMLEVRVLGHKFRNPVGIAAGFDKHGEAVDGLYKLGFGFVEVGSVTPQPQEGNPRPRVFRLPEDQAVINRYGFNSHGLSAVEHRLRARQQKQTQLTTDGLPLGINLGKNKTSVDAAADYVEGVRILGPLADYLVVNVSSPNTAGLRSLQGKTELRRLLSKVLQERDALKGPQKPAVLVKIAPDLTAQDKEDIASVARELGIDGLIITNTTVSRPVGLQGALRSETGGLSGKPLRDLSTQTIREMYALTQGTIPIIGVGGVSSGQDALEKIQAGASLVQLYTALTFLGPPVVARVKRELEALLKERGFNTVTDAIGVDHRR

Row | SMILES | half-life [2] [h] | pIC50 [3] | pIC50 [4] | half-life [5] [h] | inhibition in vivo at 30 mg/kg (Mus musculus [6]) [%] | inhibition in vivo at 50 mg/kg (Rattus norvegicus [7]) [%] | other results
1 | N#C/C(C(=O)Nc1ccc(SC(F)(F)F)cc1)=C(/O)C1CC1 | 6 | – | 7.00 | 2 | 39 | – | inhibition in vivo at 1 mg/kg (Rattus norvegicus [8]): 58%
2 | N#C/C(C(=O)Nc1ccc(C(F)(F)F)cc1)=C(/O)c1ccc(C(F)(F)F)cc1 | – | < 5.00 | < 5.00 | – | – | – | inhibition in vivo at 10 mg/kg (Rattus norvegicus [9]): 16%; inhibition in vivo at 10 mg/kg (Mus musculus [10]): 17%
3 | C/C=C/C(O)=C(\C#N)C(=O)Nc1ccc(C(F)(F)F)cc1 | – | 5.85 | 5.37 | – | – | 16 | inhibition in vivo at 100 mg/kg (Mus musculus [13]): 54%
4 | N#C/C(C(=O)Nc1ccc(OC(F)(F)F)cc1)=C(/O)C1CC1 | 42 | 8.30 | 6.76 | 22 | – | – | inhibition in vivo at 1 mg/kg (Rattus norvegicus [12]): 78%; inhibition in vivo at 30 mg/kg (Mus musculus [14]): 85%
5 | C=CC/C(O)=C(\C#N)C(=O)Nc1ccc(C(F)(F)F)cc1 | 23 | 6.97 | 7.20 | 4 | 75 | 79 | –
6 | Cc1cc(NC(=O)/C(C#N)=C(\O)C2CC2)ccc1C(F)(F)C(F)(F)F | 11 | 7.96 | 6.55 | 10 | – | – | inhibition in vivo at 3 mg/kg (Rattus norvegicus [15]): 70%; inhibition in vivo at 30 mg/kg (Mus musculus [11]): 65%
7 | N#C/C(C(=O)Nc1ccc(CCc2ccccc2)cc1)=C(/O)C1CC1 | – | 6.86 | – | – | – | – | inhibition in vivo at 50 mg/kg (Rattus norvegicus [16]): 51%; inhibition in vivo at 100 mg/kg (Mus musculus [17]): 5%
8 | N#C/C(C(=O)Nc1ccc(S(=O)(=O)C(F)(F)F)cc1)=C(/O)C1CC1 | 14 | 8.52 | 7.05 | 14 | 43 | – | inhibition in vivo at 3 mg/kg (Rattus norvegicus [18]): 66%
9 | C=C(C)/C(O)=C(\C#N)C(=O)Nc1ccc(C(F)(F)F)cc1 | 13 | 6.60 | 6.71 | 7 | – | 78 | inhibition in vivo at 100 mg/kg (Mus musculus [13]): 54%
10 | N#C/C(C(=O)Nc1ccc(C(F)(F)F)cn1)=C(/O)C1CC1 | 5 | 7.77 | 6.80 | 7 | – | – | inhibition in vivo at 3 mg/kg (Rattus norvegicus [15]): 40%; inhibition in vivo at 100 mg/kg (Mus musculus [17]): 67%

Further lines, with some results ahead:

Row | half-life [2] [h] | pIC50 [3] | pIC50 [4] | half-life [5] [h] | SMILES | inhibition in vivo at 30 mg/kg (Mus musculus [6]) [%] | inhibition in vivo at 50 mg/kg (Rattus norvegicus [7]) [%] | other results
11 | 6 | 7.28 | 7.38 | 5 | N#C/C(C(=O)Nc1ccc(C#N)cc1)=C(/O)C1CC1 | 73 | – | inhibition in vivo at 10 mg/kg (Rattus norvegicus [1]): 47%
12 | – | 6.32 | 6.28 | – | N#C/C(C(=O)Nc1cccc(C(F)(F)F)c1)=C(/O)C1CC1 | 41 | 49 | –
13 | – | 5.70 | 5.80 | – | N#C/C(C(=O)Nc1ccccc1)=C(/O)C1CC1 | 25 | 43 | –
14 | 10 | 7.96 | 6.75 | 13 | Cc1cc(NC(=O)/C(C#N)=C(\O)C2CC2)ccc1SC(F)(F)F | – | – | inhibition in vivo at 30 mg/kg (Mus musculus [11]): 55%; inhibition in vivo at 1 mg/kg (Rattus norvegicus [12]): 68%
15 | – | 5.34 | 4.43 | – | N#CCc1ccc(NC(=O)/C(C#N)=C(\O)C2CC2)cc1 | – | 3 | inhibition in vivo at 100 mg/kg (Mus musculus [13]): 36%
16 | < 2 | 7.89 | 6.35 | < 1 | CSc1ccc(NC(=O)/C(C#N)=C(\O)C2CC2)cc1 | – | 60 | inhibition in vivo at 100 mg/kg (Mus musculus [13]): 46%
17 | 14 | 7.74 | 6.75 | 4 | Cc1cc(NC(=O)/C(C#N)=C(\O)C2CC2)ccc1OC(F)(F)F | – | – | inhibition in vivo at 3 mg/kg (Rattus norvegicus [15]): 46%; inhibition in vivo at 30 mg/kg (Mus musculus [11]): 61%
18 | 33 | 7.10 | 7.44 | 20 | N#C/C(C(=O)Nc1ccc(Br)cc1)=C(/O)C1CC1 | 64 | – | inhibition in vivo at 10 mg/kg (Rattus norvegicus [1]): 58%
19 | 2 | 6.46 | 5.52 | 3 | N#C/C(C(=O)Nc1cccc(Cl)c1)=C(/O)C1CC1 | – | 25 | inhibition in vivo at 100 mg/kg (Mus musculus [13]): 55%
20 | – | < 4.00 | < 4.00 | – | N#C/C(C(=O)Nc1ccccc1C(F)(F)F)=C(/O)C1CC1 | – | -4 | inhibition in vivo at 100 mg/kg (Mus musculus [13]): -10%
21 | 21 | – | 7.44 | 22 | N#C/C(C(=O)Nc1ccc(Cl)cc1)=C(/O)C1CC1 | – | – | inhibition in vivo at 3 mg/kg (Rattus norvegicus [18]): 74%
22 | 8 | 7.68 | 7.30 | 4 | N#C/C(C(=O)Nc1ccc([N+](=O)[O-])cc1)=C(/O)C1CC1 | – | – | inhibition in vivo at 30 mg/kg (Mus musculus [11]): 64%; inhibition in vivo at 50 mg/kg (Rattus norvegicus [19]): 90%
23 | 3 | 7.80 | 6.38 | 3 | N#C/C(C(=O)Nc1ccc([S+]([O-])C(F)(F)F)cc1)=C(/O)C1CC1 (centres undefined) | 25 | – | inhibition in vivo at 3 mg/kg (Rattus norvegicus [18]): 75%
24 | – | 6.63 | 6.54 | – | Cc1ccc(NC(=O)/C(C#N)=C(\O)C2CC2)cc1 | – | 28 | inhibition in vivo at 100 mg/kg (Mus musculus [13]): 47%
